Compounds with a hit are over-represented: about 2.9% of the library has one in this group of screens.
SENP8 block-1: human SENP8 protease inhibitors, primary screen, biochemical, fluorescence, Nedd8 protein substrate, uHTS | recombinant SENP8 | inhibition, % at 20 µM | 360,000 compounds, 0.64% hits; in the data active means inhibition mostly above about 40%, no sharp cut-off; inactive means mostly below about 27%
SENP7 block: SENP7 protease inhibitors, primary screen, biochemical, luminescence, uHTS; Sentrin-specific protease 7 (Homo sapiens), Q9BQF6; recombinant SENP7, Z-RLRGG-aminoluciferin luminescence, 40 min; inhibition, % at 5 µM; 330,000 compounds, 1.5% hits; AID 434973, 2010;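 active means inhibition above about 50% at the single test dose, limit read from the data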
SENP1 FRET inh: human SENP1 catalytic domain inhibitors, primary screen, biochemical, FRET, uHTS; Sentrin-specific protease 1 (Homo sapiens), Q9P0U3; recombinant SENP1 catalytic domain, CyPet-SUMO1-YPet FRET cleavage; inhibition, % at 10 µM; 360,000 compounds, 0.21% hits;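 active means inhibition at least 30% at 10 µM, raw YFP signal under a set limit, fluorescence ratio 0.5 to 1.5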
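System: Recombinant human SENP1 catalytic domain, His6-tagged | Incubation: Enzyme reaction for 50 min at room temperature, dark | Medium: Tris pH 8 with BME, BSA, NP40 and catalase | Also added: 25 nM SUMO1 FRET substrate | Compound: 10 µM single point, 0.5% DMSO | Measured by: FRET fluorescence in CFP and YFP emission channels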
SENP6 inh: SENP6 protease inhibitors, primary screen, biochemical, luminescence, uHTS; Recombinant SENP6 catalytic domain, aminoluciferin luminescence; inhibition, % at 10 µM; 330,000 compounds, 1.8% hits; AID 2599, 2010;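 active means inhibition above about 50% at the single tested dose, limit read from the data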
HSP90 inh: HSP90 inhibitors, primary screen, cell lysate, luminescence. Heat shock protein HSP 90 (rabbit reticulocyte lysate; luciferase refolding). Rabbit reticulocyte lysate, luciferase refolding luminescence, 3 h. inhibition, % at 5.6 µM. 290,000 compounds, 0.91% hits;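 active means inhibition above the screen-wide mean plus 3 SD, computed separately per campaign, cut at about 16% in these data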;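 further: inhibitors lower the luminescence because luciferase stays unfolded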
SENP8 block-2: SENP8 protease inhibitors, primary screen, biochemical, luminescence. Sentrin-specific protease 8 (Homo sapiens), Q96LD8. purified SENP8, Z-RLRGG-aminoluciferin cleavage. inhibition, % at 10 µM. 330,000 compounds, 1.2% hits; in the data active means inhibition above about 50%
HSP90 confirm: HSP90 inhibitors, confirmation, cell lysate, luminescence; shares compounds with HSP90 inh; rabbit reticulocyte lysate, luciferase refolding luminescence, 3 h; inhibition, % at 5.9 µM; 2,300 compounds, 64% hits; AID 1846, 2009; in the data active means inhibition above about 18%
FLuc counter: firefly luciferase inhibitors, HSP90 counter-screen, confirmation, artefact control for HSP90 inhibitor project, biochemical, luminescence, triplicate; shares compounds with HSP90 inh; purified native firefly luciferase; inhibition, % at 5.9 µM; 2,300 compounds, 48% hits;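 active means inhibition above the mean inhibition of all tested sample wells plus 3 SD, cut at about 10% in these data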
Target sequence (P08659 whole entry, looked up): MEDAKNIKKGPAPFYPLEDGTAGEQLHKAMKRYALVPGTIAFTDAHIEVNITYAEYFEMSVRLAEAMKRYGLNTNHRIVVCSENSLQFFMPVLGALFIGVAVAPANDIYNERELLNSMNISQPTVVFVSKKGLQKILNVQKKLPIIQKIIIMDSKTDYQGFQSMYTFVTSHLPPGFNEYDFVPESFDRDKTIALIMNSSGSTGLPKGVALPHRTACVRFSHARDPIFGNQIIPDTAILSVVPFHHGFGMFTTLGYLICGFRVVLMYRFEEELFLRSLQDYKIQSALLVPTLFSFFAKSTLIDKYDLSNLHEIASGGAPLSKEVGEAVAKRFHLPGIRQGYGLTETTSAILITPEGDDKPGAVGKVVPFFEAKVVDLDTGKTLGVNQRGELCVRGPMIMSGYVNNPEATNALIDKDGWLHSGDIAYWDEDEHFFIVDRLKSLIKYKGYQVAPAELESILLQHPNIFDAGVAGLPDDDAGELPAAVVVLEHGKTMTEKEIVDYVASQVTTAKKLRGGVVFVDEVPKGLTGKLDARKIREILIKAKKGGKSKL
SENP8 conf: SENP8 protease inhibitors, retest, confirmation, biochemical, luminescence, single concentration | Recombinant SENP8, Z-RLRGG-aminoluciferin luminescence, 60 min | inhibition, % at 12.5 µM | shares compounds with SENP7 block | 6,200 compounds, 40% hits;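 active means mean inhibition across replicates above about 50%, limit read from the data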
SENP6 conf: SENP6 protease inhibitors, confirmation, biochemical, luminescence, single concentration; AID 488915, 2010; shares compounds with SENP7 block; recombinant SENP6, Z-RLRGG-aminoluciferin luminescence; inhibition, % at 12.5 µM; 6,200 compounds, 58% hits
SENP7 conf: SENP7 protease inhibitors, retest, confirmation, biochemical, luminescence, single concentration; inhibition, % at 12.5 µM; shares compounds with SENP7 block; recombinant SENP7, Z-RLRGG-aminoluciferin luminescence, 40 min; AID 488917, 2010; 6,200 compounds, 69% hits
Casp3 select: caspase-3 protease inhibitors, confirmation, selectivity assay for SENP inhibitor project, biochemical, single concentration | shares compounds with SENP7 block | purified caspase-3, Z-DEVD-aminoluciferin luminescence, 60 min | inhibition, % at 12.5 µM | 6,200 compounds, 60% hits | AID 488918, 2010;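 active means mean inhibition above about 50%, limit read from the data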
Luc interf: luminescence interference (SENP counter-screen); shares compounds with SENP7 block; Pre-incubated SENP8/Z-RLRGG-aminoluciferin, luciferase luminescence interference; inhibition, % at 12.5 µM; 6,200 compounds, 39% hits; AID 488919;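 active means mean inhibition above about 50% when retested at one dose, limit read from the data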
Each line names hits and unclear results; the compound was inactive in the other large screens (follow-up assays come after a bar, where shown).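 How the source made its calls, unless noted: active means mean inhibition above about 50% in the one-dose retest (limit read from the data); inactive means the rest.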

Clc1ccccc1Nc1ncnc(-n2cccc2)n1	SENP7 block 72, SENP6 inh 81, SENP8 block-2 64 | SENP8 conf 67 | SENP6 conf 68 | SENP7 conf 91 | Casp3 select 60 | Luc interf inactive
CCOC(=O)c1c(NS(=O)(=O)c2ccccc2)n(CCCOC)c2nc3ccccc3nc12	SENP7 block 95.3, SENP6 inh 95.4, HSP90 inh 22.2, SENP8 block-2 91.4 | HSP90 confirm inactive | FLuc counter inactive | SENP8 conf inactive | SENP6 conf 58.3 | SENP7 conf inactive | Casp3 select inactive | Luc interf inactive
C[C@]12CCC(=O)C[C@H]1CC[C@@H]1[C@@H]2CC[C@]2(C)[C@@H](O)CC[C@@H]12	none (no result: SENP8 block-1, SENP1 FRET inh, HSP90 inh)
COCCCn1c(N)c(C(=O)OCCOC)c2nc3ccccc3nc21	SENP7 block 57.2, SENP6 inh 58.3, HSP90 inh 22.1, SENP8 block-2 59.9 | HSP90 confirm inactive | FLuc counter inactive | SENP8 conf inactive | SENP6 conf inactive | SENP7 conf inactive | Casp3 select inactive | Luc interf inactive
Cc1ccc(NC(=O)N2CC2)cc1NC(=O)N1CC1	none (no result: SENP7 block, SENP6 inh, HSP90 inh, SENP8 block-2)
CC(C)CCn1c(N)c(C(=O)NCc2cccs2)c2nc3ccccc3nc21	SENP7 block 51, SENP6 inh 80, SENP8 block-2 87 | SENP8 conf inactive | SENP6 conf inactive | SENP7 conf inactive | Casp3 select inactive | Luc interf inactive
CN1CCN(c2ccc(N)cc2Cl)CC1	none
CN(C(=O)Oc1ccc(C(=O)c2ccc(Cl)cc2)cc1)c1ccccc1	none
O=C1CC(c2cccnc2)=NN1c1ccccc1	HSP90 inh 28.1 | HSP90 confirm inactive | FLuc counter inactive
CCOC(=O)c1ccccc1NC(=O)c1c(O)[nH]c(=O)[nH]c1=O	none (no result: HSP90 inh)
Cc1ccc(OCCOc2cccc(C=C3C(=O)NC(=O)NC3=O)c2)c(C)c1	HSP90 inh 23.4 | HSP90 confirm 39.3 | FLuc counter 17.0
Cc1ccccc1-n1c(O)c(/C=N/NC(=O)c2ccccc2O)c(=O)[nH]c1=S	HSP90 inh 21.3 | HSP90 confirm 51.7 | FLuc counter 48.5
COc1ccc(-n2c(/C=C/c3cccc(F)c3)nc3ccccc3c2=O)c(OC)c1	none (no result: SENP7 block, SENP6 inh, SENP8 block-2)
CCOC(=O)c1c(N)n(CCCOC(=O)c2ccco2)c2nc3ccccc3nc12	none

High-throughput results deposited in PubChem by several laboratories.
